# ChEMBL document CHEMBL3526077, “Prediction of human metabolism of FK3453 by aldehyde oxidase using chimeric mice transplanted with human or rat hepatocytes” (Drug Metab Dispos, 2012)
# What was measured:
# [1] = system: Mus musculus; test: Drug metabolism in plasma of chimeric mouse transplanted with rat hepatocytes treated with FK3453 at 3 mg/kg, iv as single dose; format: ADME, organism-based, Hepatocyte; design: dose 3 mg/kg, route intravenous
# Outline: (§1)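 Pooled plasma from h-PXB or r-PXB mice after a 3 mg/kg i.v. dose was mixed with an equal volume of acetonitrile and centrifuged. Metabolites were profiled by C18 UPLC with ammonium formate/acetonitrile gradient, UV 254 nm, and Orbitrap MS/MS. Scored as detected or not detected.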
# [2] = system: Mus musculus; test: Drug metabolism in plasma of chimeric mouse transplanted with human hepatocytes treated with FK3453 at 3 mg/kg, iv as single dose; format: ADME, organism-based, Hepatocyte; design: dose 3 mg/kg, route intravenous; outline: as §1
# [3] = Retention time of the compound by UV/mass spectrometry; format: physicochemical
# Outline: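 Retention time on Acquity BEH C18 column (1.7 µm, 2.1×100 mm). Mobile phase 5 mM ammonium formate with 5% acetonitrile against acetonitrile, at 0.2 mL/min. Gradient: 100:0 to 2.5 min, linear to 65:35 by 25 min, 10:90 to 27 min. Detection by UV at 254 nm and MS.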
smiles,measurement,setting,value
CC(C)n1nc(-c2c(-c3ccccc3)nc(N)[nH]c2=O)ccc1=O,Drug metabolism,[1],metabolite_detected
same,Drug metabolism,[2],metabolite_detected
same,Retention_time,[3],16.5 min
